Experimental data reported in ChEMBL document CHEMBL1681647, “Targeting bacterial biofilms: design of a terpenoid-like library as non-toxic anti-biofilm compounds” (Bioorg Med Chem Lett, 2011).
The source made the active and inactive calls. No cut-off for these calls is given here.

Columns and labels:
[1] = test system: Pseudoalteromonas sp. D41; experiment: Antibiofilm activity in Pseudoalteromonas sp. D41 assessed as bacterial adhesion at 500 uM after 15 mins using DAPI staining by micro-plate fluorescence reader; type: functional; conditions: in the assay text read “15 h” for “15 mins”
Summary of the method: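 Single-concentration screen at 500 in triplicate. D41 was grown in VNSS at 20 °C to stationary phase, then resuspended in artificial sea water at OD600 0.2–0.4. Incubation was 15 h at 20 °C with an ASW adhesion control. Wells were NaCl-washed and fixed in 2% formaldehyde for 90 min at 4 °C, then DAPI-stained. Fluorescence of the ethanol-solubilized dye was read at 380 nm excitation and 495 nm emission.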

[2] = test system: Pseudoalteromonas sp. D41; experiment: Antibiofilm activity in Pseudoalteromonas sp. D41 assessed as bacterial adhesion after 15 h using DAPI staining by micro-plate fluorescence reader; conditions: Pseudoalteromonas sp. D41, 15 h
[3] = test system: Pseudoalteromonas sp. D41; experiment: Antibiofilm activity in Pseudoalteromonas sp. D41 assessed as bacterial adhesion at 500 uM after 15 h using DAPI staining by micro-plate fluorescence reader
[4] = test system: Pseudoalteromonas sp. D41; experiment: Antibacterial activity against Pseudoalteromonas sp. D41 assessed as inhibition of bacterial growth up to 100 uM; type: functional
Summary of the method: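 Growth assay with D41 grown in VNSS at 20 °C, shaken at 120 rpm and sampled in exponential phase, then subcultured at OD600 0.1. Compound was added at concentrations from 1 to 100 in triplicate, with a growth control and a solvent (DMSO or methanol) control. Plates were shaken at 120 rpm at 20 °C and OD600 was read hourly.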

Structure (SMILES)	Activity [1] [%]	EC50 [2] [µM]	also measured
COc1ccccc1-n1cc(COC/C=C(\C)CCC=C(C)C)nn1	29	166	–
CC(C)=CC(=O)C/C(C)=C/CC/C(C)=C/CC/C(C)=C/CO [ELEGANOLONE]	17	174	–
COc1cccc(-c2cn(C/C=C(\C)CCC=C(C)C)nn2)c1	90	–	–
COc1cc(-n2cc(COC/C=C(\C)CC/C=C(\C)CCC=C(C)C)nn2)cc(OC)c1OC	50	–	–
COc1cccc(-n2cc(COC/C=C(\C)CC/C=C(\C)CCC=C(C)C)nn2)c1	25	198	–
COc1ccccc1-n1cc(COC/C=C(\C)CC/C=C(\C)CCC=C(C)C)nn1	35	–	–
CC(C)=CCC/C(C)=C/CC/C(C)=C/Cn1cc(-c2cccc(O)c2)nn1	34	–	–
COc1ccc(-c2cn(C/C=C(\C)CC/C=C(\C)CCC=C(C)C)nn2)cc1	46	–	–
CC(C)=CCC/C(C)=C/COCc1cn(-c2ccc(C(=O)O)cc2)nn1	39	–	–
COc1cc(OC)cc(-n2cc(COC/C=C(\C)CC/C=C(\C)CCC=C(C)C)nn2)c1	76	–	–
COc1ccc(-c2cn(C/C=C(\C)CCC=C(C)C)nn2)cc1	3	–	–
COc1cccc(-c2cn(C/C=C(\C)CC/C=C(\C)CCC=C(C)C)nn2)c1	–	–	Activity [3]: 15%
COc1cc(OC)cc(-c2cn(C/C=C(\C)CC/C=C(\C)CCC=C(C)C)nn2)c1	0	71	–
CC(C)=CCC/C(C)=C/CC/C(C)=C/COCc1cn(-c2ccc(O)cc2)nn1	73	–	–
CC(C)=CCC/C(C)=C/CC/C(C)=C/COCc1cn(-c2cccc(C(=O)O)c2)nn1	>90	–	–
COc1cc(OC)cc(-n2cc(COC/C=C(\C)CCC=C(C)C)nn2)c1	76	–	–
COc1ccc(-n2cc(COC/C=C(\C)CC/C=C(\C)CCC=C(C)C)nn2)cc1	24	117	–
CC(C)=CCC/C(C)=C/CC/C(C)=C/COCc1cn(-c2cccc(O)c2)nn1	>90	–	–
COc1cc(-n2cc(COC/C=C(\C)CCC=C(C)C)nn2)cc(OC)c1OC	36	–	–
CC(C)=CCC/C(C)=C/COCc1cn(-c2cccc(O)c2)nn1	55	–	–
CC(C)=CCC/C(C)=C/COCc1cn(-c2ccc(O)cc2)nn1	>90	–	–
CC(C)=C[C@@H](O)C/C(C)=C/CC/C(C)=C/CC/C(C)=C/CO [ELEGANEDIOL]	14	224	–
CC(C)=CCC/C(C)=C/COCc1cn(-c2cccc(C(=O)O)c2)nn1	32	74	inhibition [4]: inactive
CC(C)=CCC/C(C)=C/Cn1cc(-c2cccc(O)c2)nn1	30	–	–
COc1cc(OC)cc(-c2cn(C/C=C(\C)CCC=C(C)C)nn2)c1	90	–	–
COc1cccc(-n2cc(COC/C=C(\C)CCC=C(C)C)nn2)c1	19	103	inhibition [4]: inactive
COc1ccccc1-c1cn(C/C=C(\C)CCC=C(C)C)nn1	90	–	–
COc1ccc(-n2cc(COC/C=C(\C)CCC=C(C)C)nn2)cc1	20	276	–
CC(C)=CCC/C(C)=C/CC/C(C)=C/COCc1cn(-c2ccc(C(=O)O)cc2)nn1	>90	–	–
